Here are results for 36 molecules from ChEMBL document CHEMBL1147781, “Design, synthesis and in vitro antimalarial activity of an acylhydrazone library” (Bioorg Med Chem Lett, 2006).

In experiment [1] the test system is Plasmodium falciparum. The experiment is described as follows: Growth inhibition of chloroquine-resistant Plasmodium falciparum FcB1 at 1 uM. It is filed as functional.
The test system of experiment [2] is Plasmodium falciparum. The experiment is described as follows: Antimalarial activity against chloroquine-resistant Plasmodium falciparum FcB1. The experiment is classed as functional, organism-based. The procedure, abridged: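 P. falciparum FcB1 (chloroquine-resistant) growth inhibition; IC50 reported as mean ± SD of two to three independent experiments.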

Experiment [3] has as its system MRC5. The experiment is described as follows: Relative antimalarial activity to cytotoxicity as selectivity index (CC50/IC50). It is filed as functional.
Experiment [4] concerns MRC5. As to the kind of experiment: Cytotoxicity against human diploid embryonic lung MRC5 cells by colorimetric MTT assay. It is filed as functional. The procedure, abridged:
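Human MRC5 cells were used, with the value reported as CC50 in µM. Results are given as the mean ± SD of two to three independent experiments.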

By inhibition is commonly meant the share of the control response that was lost under treatment. A lower inhibition goes with little suppression. For orientation: IC50 means the concentration that inhibits the measured activity by half. High values mean weaker potency, low ones greater potency. As a reminder, the CC50 is the concentration giving 50% cytotoxicity. Read a high CC50 as better tolerance by the cells. On to `CCN(CC)c1ccc(/C=N/NC(=O)c2ccccc2)c(O)c1`, for which 1 µM produced 60% inhibition in the experiment with Plasmodium falciparum [1]. This molecule displayed an IC50 in the experiment on Plasmodium falciparum [2] of 1100 nM. The “Ratio CC50/IC50” value in the experiment on MRC5 [3] stood at 1. In addition, it took 1100 nM to reach half-maximal cytotoxicity in the experiment on MRC5 [4] (CC50).

Turning to `COc1ccc(C(=O)N/N=C/c2cccc(O)c2O)cc1`, the inhibition at 1 µM in the experiment with Plasmodium falciparum [1] amounted to 21%.

As to `COc1ccc(C(=O)N/N=C/c2cc(C(C)(C)C)ccc2O)cc1`, the inhibition at 1 µM in the experiment on Plasmodium falciparum [1] turned out to be 53%. In the experiment with Plasmodium falciparum [2], this molecule registered an IC50 of 2300 nM. In addition, in the experiment on MRC5 [4], the 50% cytotoxic concentration (CC50) is greater than 100000 nM.

Turning to `Cc1ccc(O)c(/C=N/NC(=O)c2ccc(C(C)(C)C)cc2)c1`, the inhibition at 1 µM in the experiment with Plasmodium falciparum [1] turned out to be 65%. Moreover, the IC50 in the experiment with Plasmodium falciparum [2] was determined as 2200 nM. Further, the Ratio CC50/IC50 in the experiment on MRC5 [3] came out at 7.4. In the experiment with MRC5 [4], this molecule registered a 50% cytotoxic concentration (CC50) of 16300 nM.

For `O=C(N/N=C/c1ccccc1O)c1ccc(O)cc1`, 1 µM produced 11% inhibition in the experiment on Plasmodium falciparum [1].

Regarding `O=C(N/N=C/c1ccccc1O)c1ccc(Cl)cc1`, in the experiment with Plasmodium falciparum [1], the inhibition at 1 µM was 25%.

On to `CC(=O)N/N=C/c1cccc(O)c1O`, for which testing at 1 µM in the experiment on Plasmodium falciparum [1] gave an inhibition of 29%.

Consider `COc1cccc(/C=N/NC(=O)c2ccco2)c1O`, for which at 1 µM the inhibition with Plasmodium falciparum [1] was 41%.

As for `CC(C)(C)c1ccc(O)c(/C=N/NC(=O)c2cccs2)c1`, the inhibition at 1 µM in the experiment on Plasmodium falciparum [1] was 52%. For the same molecule, in the experiment on Plasmodium falciparum [2], the half-inhibitory concentration (IC50) worked out at 1600 nM. Further, the Ratio CC50/IC50 with MRC5 [3] worked out at 7.5. This molecule also came in with a cytotoxic concentration (CC50) in the experiment with MRC5 [4] of 12000 nM.

`O=C(N/N=C/c1ccccc1O)c1cccs1` had an inhibition at 1 µM in the experiment on Plasmodium falciparum [1] of 13%.

In the experiment with Plasmodium falciparum [1], `O=C(N/N=C/c1cccc(O)c1O)c1cccs1` displayed an inhibition at 1 µM of 29%.

The molecule `CC(C)(C)c1ccc(O)c(/C=N/NC(=O)c2ccc(Cl)cc2)c1` yielded an inhibition at 1 µM with Plasmodium falciparum [1] of 69%. This molecule returned a 50% inhibitory concentration (IC50) with Plasmodium falciparum [2] of 2900 nM. For the same molecule, the “Ratio CC50/IC50” value with MRC5 [3] came to 1. Moreover, in the experiment with MRC5 [4], the midpoint of cytotoxicity, the CC50, lay at 3600 nM.

Turning to `CC(C)(C)c1ccc(C(=O)N/N=C/c2cccc(O)c2O)cc1`, in the experiment with Plasmodium falciparum [1], the inhibition at 1 µM is 41%.

In the experiment with Plasmodium falciparum [1], `O=C(N/N=C/c1cccc(O)c1O)c1ccc(O)cc1` gave an inhibition at 1 µM of 20%.

`O=C(N/N=C/c1cccc(O)c1O)c1ccc([N+](=O)[O-])cc1` yielded an inhibition at 1 µM in the experiment with Plasmodium falciparum [1] of 24%.

In the experiment on Plasmodium falciparum [1], `CCN(CC)c1ccc(/C=N/NC(=O)c2ccc(C(C)(C)C)cc2)c(O)c1` had an inhibition at 1 µM of 73%. This molecule also gave an IC50 in the experiment with Plasmodium falciparum [2] of 900 nM. Further, the “Ratio CC50/IC50” value in the experiment on MRC5 [3] came out at 1. In addition, it took 1100 nM to reach half-maximal cytotoxicity in the experiment with MRC5 [4] (CC50).

On to `O=C(N/N=C/c1ccccc1O)c1ccc([N+](=O)[O-])cc1`, for which the inhibition at 1 µM in the experiment with Plasmodium falciparum [1] amounted to 4%.

In the experiment with Plasmodium falciparum [1], `O=C(Cc1ccccc1)N/N=C/c1ccccc1O` yielded an inhibition at 1 µM of 27%.

In turn, `CC(C)(C)c1ccc(O)c(/C=N/NC(=O)c2ccccc2)c1` came in with an inhibition at 1 µM with Plasmodium falciparum [1] of 59%. The molecule further gave an IC50 in the experiment with Plasmodium falciparum [2] of 1300 nM. The Ratio CC50/IC50 in the experiment on MRC5 [3] was determined as 2. For the same molecule, the half-maximal cytotoxic concentration (CC50) in the experiment on MRC5 [4] was 2600 nM.

In the experiment with Plasmodium falciparum [1], `O=C(N/N=C/c1cccc(O)c1O)c1ccccc1` came in with an inhibition at 1 µM of 30%.

On to `O=C(N/N=C/c1cccc(O)c1O)c1cccnc1`, for which the inhibition at 1 µM with Plasmodium falciparum [1] was 16%.

For `Cc1ccc(O)c(/C=N/NC(=O)c2ccc(Cl)cc2)c1`, the inhibition at 1 µM in the experiment on Plasmodium falciparum [1] was found to be 52%. Also, the IC50 in the experiment with Plasmodium falciparum [2] was found to be 1900 nM. In the experiment with MRC5 [4], this molecule showed a 50% cytotoxic concentration (CC50) greater than 100000 nM.

In the experiment with Plasmodium falciparum [1], `COc1ccc(C(=O)N/N=C/c2ccccc2O)cc1` returned an inhibition at 1 µM of 14%.

For the molecule `O=C(N/N=C/c1cccc(O)c1O)c1ccco1`, the inhibition at 1 µM in the experiment with Plasmodium falciparum [1] turned out to be 20%.

In the experiment with Plasmodium falciparum [1], `O=C(N/N=C/c1ccccc1O)c1ccccc1` gave an inhibition at 1 µM of 35%.

In the experiment with Plasmodium falciparum [1], `CC(=O)N/N=C/c1ccccc1O` returned an inhibition at 1 µM of 0%.

On to `O=C(Cc1ccccc1)N/N=C/c1cccc(O)c1O`, for which, in the experiment with Plasmodium falciparum [1], the inhibition at 1 µM came to 19%.

Regarding `O=C(N/N=C/c1cccc(O)c1O)c1ccncc1`, testing at 1 µM with Plasmodium falciparum [1] gave an inhibition of 11%.

In turn, `CC(C)(C)c1ccc(O)c(/C=N/NC(=O)c2ccc([N+](=O)[O-])cc2)c1` gave an inhibition at 1 µM with Plasmodium falciparum [1] of 81%. Also, the IC50 with Plasmodium falciparum [2] turned out to be 1600 nM. Further, in the experiment on MRC5 [3], the “Ratio CC50/IC50” value stood at 1. Also, in the experiment with MRC5 [4], it took 1100 nM to reach half-maximal cytotoxicity (CC50).

As for `O=C(N/N=C/c1cccc(O)c1O)c1ccc(Cl)cc1`, in the experiment with Plasmodium falciparum [1], testing at 1 µM gave an inhibition of 13%.

`CC(C)(C)c1ccc(C(=O)N/N=C/c2cc(Br)ccc2O)cc1`: in the experiment with Plasmodium falciparum [1], at 1 µM the inhibition was 52%. The molecule further returned a half-inhibitory concentration (IC50) with Plasmodium falciparum [2] of 1700 nM. This molecule gave a cytotoxic concentration (CC50) in the experiment with MRC5 [4] greater than 100000 nM.

Consider `CC(C)(C)c1ccc(C(=O)N/N=C/c2ccccc2O)cc1`, for which the inhibition at 1 µM in the experiment with Plasmodium falciparum [1] came out at 43%.

Turning to `CCN(CC)c1ccc(/C=N/NC(=O)c2ccc([N+](=O)[O-])cc2)c(O)c1`, the inhibition at 1 µM in the experiment with Plasmodium falciparum [1] came out at 69%. The molecule also yielded an IC50 with Plasmodium falciparum [2] of 1000 nM. In the experiment with MRC5 [3], the Ratio CC50/IC50 came out at 2.5. Also, the CC50 in the experiment with MRC5 [4] is 2500 nM.

In turn, `CCN(CC)CCCC(C)Nc1ccnc2cc(Cl)ccc12` (stereo unspecified) [CHLOROQUINE] came in with a CC50 in the experiment with MRC5 [4] of 50000 nM.

For `O=C(N/N=C/c1ccccc1O)c1cccnc1` [N'-(2-HYDROXYBENZYLIDENE)NICOTINOHYDRAZIDE], testing at 1 µM in the experiment with Plasmodium falciparum [1] gave an inhibition of 26%.

`O=C(N/N=C/c1ccccc1O)c1ccncc1` [SALINAZID]: the inhibition at 1 µM in the experiment with Plasmodium falciparum [1] was 22%.
